Source: PubChem
Beta cell apopt: inhibitors of cytokine-induced beta cell apoptosis, primary screen, luminescence; hit rate 0.8% among 300,000; AID 435005, 2010; protection from apoptosis, % (test concentration not listed); INS-1E cytokine-induced death, ATP luminescence, 48 h; percent of positive-control rescue, neutral wells zero;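 active = Every replicate reaches about 75%, or at least half do and their mean reaches it too, limit read from the data; inconclusive = At least half of replicates reach the limit but their mean does not; inactive = Under half of replicates reach the limit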;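 also: 0% = cytokine-treated negative control wells and 100% = positive control rescue; higher means more ATP so stronger rescue from cytokine killing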
T cruzi inh: inhibitors of intracellular T. cruzi growth, primary screen, luminescence, NIH3T3 host cells; AID 1885, 2009; T. cruzi beta-gal in NIH3T3, 90 h; inhibition, % (test concentration not listed); hit rate 1.4% among 300,000;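 active = mean inhibition across valid replicates above about 55%, limit read from the data; inconclusive = mean below that limit but half or more replicates reach it; inactive = mean below it, under half of replicates reach it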;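 also: signal also drops with host cell toxicity which is not excluded here; 0% = plate median of DMSO wells and 100% = zero luminescence signal; higher percent means less beta-gal luminescence so fewer parasites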
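Test system: β-gal T. cruzi (Tulahuen C4) inside NIH/3T3 cells / Quantity: 5,000 cells/well / Measured by: luminescence from GalScreen with 0.05% NP40, read after 60 min / Medium: DMEM plus 2% FBS / Measure: parasite load inhibition, % / Reagent: Tulahuen C4 trypomastigotes, 5000/well / Schedule: co-culture of at least 90 h after 3 h attachment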
CSC inhib: cancer stem cell viability inhibitors, primary screen, luminescence. hit rate 1.1% among 300,000. inhibition, % at 7.5 µM. cancer stem cell-like cells viability. AID 2717, 2010; in the data active = inhibition above about 75%; inconclusive = no clear call, values can overlap the other calls; tested in HMLE shEcad cells
Lmaj promast: Leishmania major promastigote growth inhibition, primary screen. hit rate 9% among 200,000. Leishmania major promastigotes, resazurin fluorescence viability. inhibition, % at 10 µM; in the data active = inhibition above about 50%;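 also: promastigotes grown with compound for 44 hours at 28 °C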
Mdm2-MdmX inh: inhibitors of human Mdm2-MdmX association, primary screen, cell-based, luminescence, split luciferase, SaOS-2, uHTS; Protein Mdm4 (Homo sapiens) + E3 ubiquitin-protein ligase Mdm2 (Homo sapiens), …; SaOS-2 split-luciferase Mdm2/MdmX complementation; inhibition, % at 8 µM; hit rate 3% among 330,000; AID 485346, 2010;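 active = inhibition of at least 50% at 8 µM in the primary screen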
Target sequence (O15151 whole entry, looked up): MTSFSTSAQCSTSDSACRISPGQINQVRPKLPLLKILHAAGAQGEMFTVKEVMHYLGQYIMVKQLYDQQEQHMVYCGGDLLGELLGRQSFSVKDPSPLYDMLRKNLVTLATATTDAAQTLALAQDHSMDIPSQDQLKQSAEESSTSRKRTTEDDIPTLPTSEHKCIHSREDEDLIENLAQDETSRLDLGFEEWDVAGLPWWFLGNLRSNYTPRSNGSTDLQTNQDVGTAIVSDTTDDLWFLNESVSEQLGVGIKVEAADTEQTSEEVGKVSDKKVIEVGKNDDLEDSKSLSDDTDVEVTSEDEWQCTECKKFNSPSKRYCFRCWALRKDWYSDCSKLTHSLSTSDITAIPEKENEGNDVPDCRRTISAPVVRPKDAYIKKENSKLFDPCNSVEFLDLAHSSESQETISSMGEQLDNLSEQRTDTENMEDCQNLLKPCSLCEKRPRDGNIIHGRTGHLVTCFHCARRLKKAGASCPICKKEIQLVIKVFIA
Target sequence (Q00987 whole entry, looked up): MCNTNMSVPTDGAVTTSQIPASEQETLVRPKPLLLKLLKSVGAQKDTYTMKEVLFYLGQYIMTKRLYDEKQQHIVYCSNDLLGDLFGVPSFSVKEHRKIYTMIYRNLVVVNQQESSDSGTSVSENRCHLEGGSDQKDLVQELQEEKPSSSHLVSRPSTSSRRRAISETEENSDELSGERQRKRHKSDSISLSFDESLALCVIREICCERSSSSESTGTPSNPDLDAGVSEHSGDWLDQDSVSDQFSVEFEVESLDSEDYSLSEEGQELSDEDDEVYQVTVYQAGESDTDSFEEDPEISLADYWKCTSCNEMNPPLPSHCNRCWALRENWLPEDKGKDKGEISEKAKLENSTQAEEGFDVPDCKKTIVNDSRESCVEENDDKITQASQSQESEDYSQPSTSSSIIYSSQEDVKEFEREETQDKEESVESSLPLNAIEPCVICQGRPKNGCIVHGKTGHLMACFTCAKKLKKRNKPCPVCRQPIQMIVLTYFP
SKKanGAS inh: S. pyogenes SKKanGAS growth inhibitors in kanamycin, primary screen, streptokinase expression inhibitor project, SKKanGAS strain, BacTiter-Glo luminescence. inhibition, % at 7.5 µM. hit rate 1.3% among 300,000. 6 h;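 active = mean replicate score, as percent of positive control median, at least 50; inconclusive = mean below 50 but one replicate at or above 50; inactive = mean and every replicate below 50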;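 also: strain carries kanamycin resistance gene driven by streptokinase promoter and grows in 40 µg/ml kanamycin; loss of luminescence reflects streptokinase promoter inhibition or plain growth inhibition; 0% = median of DMSO wells and 100% = positive control at its reference dose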
Mdm2-MdmX conf: Mdm2-MdmX complex disruptors, retested hits, confirmation, luminescence, single concentration. hit rate 55% among 10,000. Mdm2-MdmX binding, luminescent assay. inhibition, % at 8 µM. AID 489028, 2010. shares compounds with Mdm2-MdmX inh; in the data active = inhibition above about 40%
FLuc counter: full-length luciferase signal inhibition, confirmation, counter-screen for Mdm2/MdmX interaction inhibitor project, cell-based, single concentration, SaOS-2; AID 504607, 2011; hit rate 77% among 6,200; shares compounds with Mdm2-MdmX inh; SaOS-2 full-length luciferase counterscreen, luminescence; inhibition, % at 8 µM;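 active = mean inhibition at 8 µM reaching about 37%, which flags the compound as non-specific, limit read from the data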;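 also: p53-null SaOS-2 cells with luciferase driven by a doxycycline-inducible promoter; compound on cells about two nights before reading with doxycycline added after day one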
* hit, by the source's call; ? = inconclusive; · = no result given. Hits are enriched below; roughly 9.4% of the tested compounds scored in any of these assays.

SMILES | Beta cell apopt | T cruzi inh | CSC inhib | Lmaj promast | Mdm2-MdmX inh | SKKanGAS inh | Mdm2-MdmX conf | FLuc counter
CN(C)CCNC(=O)c1onc(CSc2ccncc2)c1C(=O)NCCN(C)C | -1.7 | -10.9 | 12.3 | · | 8.6 | -1.4 | · | ·
O=C(Cn1nc(Br)nc1Br)c1ccccc1 | 0.6 | -7.0 | -4.8 | · | 6.1 | -0.8 | · | ·
CCOc1ccccc1N1CCN(C(=O)c2cc(-c3cc(OC)ccc3OC)nc3ccccc23)CC1 | 7.8 | 30.2 | 18.7 | · | 72.8* | 24.3 | 45.6* | 62.0*
O=C(Nc1nnc(SCc2ccccc2F)s1)C1=COCCO1 | · | -9.7 | 6.0 | · | -5.5 | 32.7 | · | ·
O=C(CSc1nc2ccc(Nc3nc(N4CCOCC4)nc(N4CCOCC4)n3)cc2s1)Nc1ccccc1F | 7.0 | · | -4.1 | · | 91.4* | · | 25.7 | ·
COc1cccc(-c2cc(C(=O)Nc3cc(C)nn3-c3ccccc3)no2)c1 | 9.3 | -5.6 | -4.7 | -6.0 | 64.6* | -3.5 | 32.0 | ·
CCN(CC)CCCNc1nc(CN2CCOCC2)nc2sc3c(c12)CCC3 | -3.2 | 22.3 | 0.4 | 11.9 | 19.4 | -2.2 | · | ·
CCc1ccccc1NC(=O)/C(C#N)=C\c1ccc(Sc2ccccc2)o1 | 0.3 | 14.7 | 43.0 | -3.6 | 31.0 | -16.2 | · | ·
Cc1cccc(N=[N+]([O-])c2cccc(C)n2)n1 | · | · | · | · | -17.1 | · | · | ·
O=C(O)CC/C(=N\NC(=O)CNC(=O)c1ccc(F)cc1)c1ccccc1 | -8.3 | -5.2 | -16.3 | · | -10.6 | 4.2 | · | ·
O=c1c2cccnc2[nH]c(=S)n1CCC1=CCCCC1 | 2.8 | -0.3 | -5.2 | 4.6 | 63.0* | 4.2 | 0.9 | ·
O=C(O)C1CC=C(Cl)CC1C(=O)NC1CCCCC1 (centres undefined) | 0.8 | -12.5 | -3.3 | · | 6.1 | 10.6 | · | ·
CCOC(=O)c1c(C)nc2c(c1-c1cc(OC)ccc1OC)C(=O)CC(C)(C)C2 | -2.9 | 6.3 | -5.2 | · | -2.8 | 2.9 | · | ·
Cn1c(CNc2ccc(Cl)cc2)nc2ccccc21 | -10.6 | -3.2 | 57.8 | 6.4 | -28.7 | 4.1 | · | ·
O=C(CN1CCCc2ccccc21)N/N=C/c1ccc(F)cc1F | -2.5 | 0.9 | -11.0 | · | -8.4 | -0.4 | · | ·
COc1cccc(N=Nc2ccc3cccnc3c2O)c1 | 90.3* | 42.9 | 90.0* | · | 90.8* | 117.6* | 90.4* | 22.6
Cc1ccc(S(=O)(=O)Oc2ccccc2N2C(=O)C3C4CCC(C4)C3C2=O)cc1 (centres undefined) | -7.4 | -13.8 | -0.4 | · | -44.7 | -0.1 | · | ·
CC(C)[C@H](NC(=O)c1ccccc1F)C(=O)Nc1nc2c(s1)CCCC2 | -0.7 | -6.4 | 1.5 | 20.3 | 13.5 | 2.0 | · | ·
COC(=O)c1cc(Cl)c(NC(=O)/C=C/c2ccc(Cl)cc2)cc1OC | 3.5 | -78.0 | 8.2 | 1.7 | 57.6* | 6.4 | -31.6 | ·
CC(CCc1ccc(O)cc1)NCCC(c1ccccc1)c1ccccc1 (centres undefined) | -11.1 | 8.4 | -16.9 | · | 51.3* | 3.4 | 28.6 | ·
O=C(COC(=O)CCC(=O)c1ccc(F)cc1)Nc1ccc(Cl)cn1 | -3.9 | · | -10.7 | · | -21.7 | · | · | ·
COc1ccc(N=Nc2ccc(O)c3ncccc23)cc1 | 103.6* | 45.8 | 151.3* | · | 76.8* | 69.7* | 83.9* | 31.7
COc1ccc(C(=O)C2CCCN(S(=O)(=O)C(C)C)C2)c(C)c1 (centres undefined) | -10.7 | -18.4 | -9.9 | -7.3 | -24.0 | -2.7 | · | ·
CCOc1cc(C(=S)N2CCOCC2)ccc1OS(=O)(=O)c1ccccc1 | -2.5 | -20.2 | · | -3.8 | 37.6 | -0.7 | · | ·
FC(F)(F)c1nnc(-c2ccccc2)nc1Sc1ccc(Cl)cc1 | 63.4 | 39.4 | 80.5* | 30.7 | 86.5* | 26.9 | 33.8 | 16.4
SMILES | Beta cell apopt | T cruzi inh | CSC inhib | Lmaj promast | Mdm2-MdmX inh | SKKanGAS inh | Mdm2-MdmX conf | FLuc counter
C/C(CCc1ccccc1)=N\NC(=O)c1ccccc1[N+](=O)[O-] | · | 2.3 | 1.1 | -6.2 | -5.1 | -0.8 | · | ·
CCOc1ccc2[nH]c(=O)c(CN(CCN3CCCC3)C(=S)Nc3ccccc3OC)cc2c1 | · | 6.1 | -9.2 | -0.3 | -36.4 | 0.7 | · | ·
Cc1cc(C)cc(NC(=S)N2CCC(NC(=O)c3ccccc3C)CC2)c1 | -12.8 | -12.3 | -11.7 | 3.1 | 12.1 | 3.3 | · | ·
Cc1cc(C)cc(SCc2noc(C(=O)NCCN(C)C)c2C(=O)NCCN(C)C)c1 | 7.5 | 50.5 | 25.5 | · | 88.7* | -0.9 | 47.1* | 48.9*
CCc1ccc2nc(SCC(=O)Nc3ccccc3N3CCOCC3)c(C#N)cc2c1 | 14.8 | 16.3 | ? | · | 66.7* | 0.0 | 60.2* | 46.2*
CC(C)Oc1ccc(S(=O)(=O)N2CCOCC2)cc1NC(=O)CN1C(=O)NC2(CCCC2)C1=O | 1.4 | 10.8 | · | · | 16.1 | -2.9 | · | ·
O=C(Cn1nnc(-c2ccccc2NC(=O)c2ccccc2F)n1)NCc1ccco1 | · | -6.0 | -11.5 | -3.3 | 50.4* | 1.6 | 24.1 | ·
COc1cc(C2C(C#N)=C(N)N(Nc3ccccc3)C3=C2C(=O)CC(C)(C)C3)ccc1OCc1cccc(F)c1 (centres undefined) | -2.7 | 37.8 | 11.2 | 56.4* | 61.5* | 16.4 | 18.6 | ·
CCN(CC)CCN(C(=O)/C=C/c1cccs1)c1nc2ccc(F)cc2s1 | 9.5 | 18.9 | 36.4 | · | 52.1* | -7.2 | 19.8 | ·
O=c1[nH]c(CCl)nc2cc(-c3ccc(F)cc3)sc12 | 17.5 | -20.1 | 24.5 | · | 94.3* | 10.3 | 14.0 | ·
